In ChEMBL document CHEMBL4706563, “Triphenylethylene analogues: Design, synthesis and evaluation of antitumor activity and topoisomerase inhibitors” (Eur J Med Chem, 2020):

Assays:
SR = test: Antiproliferative activity against human SR cells assessed as growth inhibition at 10 uM relative to control; type: functional; conditions: read-out: GI
In short: (§1)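 NCI 60 human tumour cell line panel screen. Compounds tested at a single dose and growth inhibition (%) determined for each line.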

[1] = Antiproliferative activity against human CNS cancer cells; type: functional; conditions: CNS cell; for CC50: read-out: LC50 (the source's name)
NCI-H226 = test: Antiproliferative activity against human NCI-H226 cells assessed as growth inhibition at 10 uM relative to control; type: functional; conditions: read-out: GI
In short: (§2)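 Single-dose screen run by the US National Cancer Institute across its 60-human tumour cell line panel. Each compound was tested at one concentration. Percent growth inhibition was recorded for each cell line.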

CAKI-1 = test: Antiproliferative activity against human CAKI-1 cells assessed as growth inhibition at 10 uM relative to control; type: functional; conditions: read-out: GI; in short: as §2
HOP-62 = test: Antiproliferative activity against human HOP-62 cells assessed as growth inhibition at 10 uM relative to control; type: functional; conditions: read-out: GI; in short: as §2
[2] = Antiproliferative activity against human colon cancer cells; type: functional; conditions: Colon cancer cell line
ACHN = test: Antiproliferative activity against human ACHN cells assessed as growth inhibition at 10 uM relative to control; type: functional; conditions: read-out: GI; in short: as §2
Malme-3M = test: Antiproliferative activity against human Malme-3M cells assessed as growth inhibition at 10 uM relative to control; type: functional; conditions: read-out: GI; in short: as §2
PC-3 = test: Antiproliferative activity against human PC-3 cells assessed as growth inhibition at 10 uM relative to control; type: functional; conditions: read-out: GI; in short: as §2
SW-620 = test: Antiproliferative activity against human SW-620 cells assessed as growth inhibition at 10 uM relative to control; type: functional; conditions: read-out: GI; in short: as §1
SF-295 = test: Antiproliferative activity against human SF-295 cells assessed as growth inhibition at 10 uM relative to control; type: functional; conditions: read-out: GI; in short: as §2
NCI-H322M = test: Antiproliferative activity against human NCI-H322M cells assessed as growth inhibition at 10 uM relative to control; type: functional; conditions: read-out: GI; in short: as §2
786-0 = test: Antiproliferative activity against human 786-0 cells assessed as growth inhibition at 10 uM relative to control; type: functional; conditions: read-out: GI; in short: as §2
TK-10 = test: Antiproliferative activity against human TK-10 cells assessed as growth inhibition at 10 uM relative to control; type: functional; conditions: read-out: GI; in short: as §1
CCRF-CEM = test: Antiproliferative activity against human CCRF-CEM cells assessed as growth inhibition at 10 uM relative to control; type: functional; conditions: read-out: GI; in short: as §2
SF-268 = test: Antiproliferative activity against human SF-268 cells assessed as growth inhibition at 10 uM relative to control; type: functional; conditions: read-out: GI; in short: as §2
A498 = test: Antiproliferative activity against human A498 cells assessed as growth inhibition at 10 uM relative to control; type: functional; conditions: read-out: GI; in short: as §2
SK-MEL-2 = test: Antiproliferative activity against human SK-MEL-2 cells assessed as growth inhibition at 10 uM relative to control; type: functional; conditions: read-out: GI; in short: as §2
NCI-H460 = test: Antiproliferative activity against human NCI-H460 cells assessed as growth inhibition at 10 uM relative to control; type: functional; conditions: read-out: GI; in short: as §2
EKVX = test: Antiproliferative activity against human EKVX cells assessed as growth inhibition at 10 uM relative to control; type: functional; conditions: read-out: GI; in short: as §2
HEK293 [3] = test: Cytotoxicity against human HEK293 cells at 10^-4 M incubated for 24 hrs by MTT assay relative to control; type: cell-based; conditions: hek293, 24 h, 100 µM
In short: (§3)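 HEK293 cells grown in low-glucose DMEM with 10% FBS, glutamine, penicillin/streptomycin at 37 °C, 5% CO2. Cells exposed to compound at 10^-4 to 10^-8 M for 24 h at 37 °C. MTT from 5 mg/mL stock added for 4 h at 37 °C in dark. Formazan dissolved in DMSO and read at 570 nm. % toxicity calculated relative to medium-only control wells. Three experiments, each in triplicate.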

HEK293 [4] = test: Cytotoxicity against human HEK293 cells at 10^-5 M incubated for 24 hrs by MTT assay relative to control; type: cell-based; conditions: hek293, 24 h, 10 µM; in short: as §3
HEK293 [5] = test: Cytotoxicity against human HEK293 cells at 10^-7 M incubated for 24 hrs by MTT assay relative to control; type: cell-based; conditions: hek293, 24 h, 0.1 µM; in short: as §3
HEK293 [6] = test: Cytotoxicity against human HEK293 cells at 10^-8 M incubated for 24 hrs by MTT assay relative to control; type: cell-based; conditions: hek293, 24 h, 0.01 µM; in short: as §3
HEK293 [7] = test: Cytotoxicity against human HEK293 cells at 10^-6 M incubated for 24 hrs by MTT assay relative to control; type: cell-based; conditions: hek293, 24 h, 1 µM; in short: as §3
HEK293 [8] = test: Cytotoxicity against human HEK293 cells at 100 uM incubated for 24 hrs by MTT assay relative to control; type: cell-based; conditions: hek293, 24 h; in short: as §3

CC/C(=C(\c1ccccc1)c1ccc(OCCN(C)C)cc1)c1ccccc1 [TAMOXIFEN]
inhibition of growth at 10 µM (SR): -18.9%
GI50 [1]: 4.04 µM
TGI [1]: 10.6 µM
CC50 [1]: 44.1 µM
inhibition of growth at 10 µM (NCI-H226): 7.5%
inhibition of growth at 10 µM (CAKI-1): 70.9%
inhibition of growth at 10 µM (HOP-62): 56.9%
GI50 [2]: 1.88 µM
TGI [2]: 5.96 µM
inhibition of growth at 10 µM (ACHN): 39.4%
inhibition of growth at 10 µM (Malme-3M): -67.5%
inhibition of growth at 10 µM (PC-3): 65.6%
inhibition of growth at 10 µM (SW-620): 95.1%
inhibition of growth at 10 µM (SF-295): 59.8%
inhibition of growth at 10 µM (NCI-H322M): 34%
inhibition of growth at 10 µM (786-0): -41%
inhibition of growth at 10 µM (TK-10): 48.1%
inhibition of growth at 10 µM (CCRF-CEM): 65.4%
inhibition of growth at 10 µM (SF-268): 43.3%
inhibition of growth at 10 µM (A498): 35.9%
inhibition of growth at 10 µM (SK-MEL-2): 31.5%
inhibition of growth at 10 µM (NCI-H460): 97.6%
inhibition of growth at 10 µM (EKVX): 40%

C/C(=C(/c1ccccc1)c1ccc(OCC(O)CNCCN2CCOCC2)cc1)c1ccccc1 (configuration not stated)
inhibition of growth at 10 µM (SR): 99.3%
Activity (HEK293 [3]): 15.82%
GI50 [1]: 2.81 µM
TGI [1]: 9.9 µM
CC50 [1]: 25.2 µM
Activity (HEK293 [4]): 13.73%
inhibition of growth at 10 µM (NCI-H226): 3.88%
inhibition of growth at 10 µM (CAKI-1): 32.1%
Activity (HEK293 [5]): 5.43%
inhibition of growth at 10 µM (HOP-62): 25.1%
GI50 [2]: 2.06 µM
LC50 [2]: 13.8 µM
TGI [2]: 5.51 µM
Activity (HEK293 [6]): 4.74%
inhibition of growth at 10 µM (ACHN): 18.6%
inhibition of growth at 10 µM (Malme-3M): -71.7%
inhibition of growth at 10 µM (PC-3): 34.5%
inhibition of growth at 10 µM (SW-620): 51%
inhibition of growth at 10 µM (SF-295): 28.8%
inhibition of growth at 10 µM (NCI-H322M): 27.3%
inhibition of growth at 10 µM (786-0): 2.44%
inhibition of growth at 10 µM (TK-10): 26.5%
inhibition of growth at 10 µM (CCRF-CEM): 43.5%
Activity (HEK293 [7]): 7.04%
Activity (HEK293 [8]): 20%
inhibition of growth at 10 µM (A498): 20.1%
inhibition of growth at 10 µM (SK-MEL-2): 5.09%
inhibition of growth at 10 µM (NCI-H460): 82.4%
inhibition of growth at 10 µM (EKVX): 17.2%
